A selection: hits, their analogues and other compounds. The true share with any hit is near 1.2%.
FN deposit inh: fibronectin deposition inhibition | AH1F fibroblasts, Alexa488-fibronectin deposition fluorescence, overnight | inhibition, % at 12.6 µM | 350,000 compounds, 0.086% hits;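 active = mean inhibition across replicates of 30% or more, regardless of how many single replicates reach that level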;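 also: positive control wells lacked labelled fibronectin entirely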
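Material: AH1F fibroblasts assembling fluorescent fibronectin matrix; amount: 10000 AH1F cells/well; medium: DMEM, 2% serum; reagent: Alexa488-fibronectin, 24 nM final in well; dosing: single compound dose, delivered by pin transfer; incubation: 1 h adhesion, overnight exposure; detection: fluorescence after three HBSS washes, excitation 485 nm, emission 525 nm; measure: fibronectin deposition inhibition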
ABHD5 PLIN5 PPI: inhibitors of human ABHD5-perilipin-5 interaction. Split G. princeps luciferase complementation, luminescence, 4 h. 360,000 compounds, 0.78% hits. Q00G26+Q8WTS1. inhibition, % at 4 µM. AID 602281;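 active = inhibition above the mean inhibition across every tested compound plus 3 SD, cut at about 22% in these data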;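 also: 0% = DMSO only wells and the 100% control is not disclosed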
APOBEC3G inh: APOBEC3G (human) deaminase inhibition; Q9HC16; inhibition, % at 20 µM; 330,000 compounds, 0.28% hits; recombinant A3G, ssDNA deamination FAM/TAMRA fluorescence; AID 493012;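 active = inhibition of at least 40% at 20 µM, with no more than 30% in the related APOBEC3A deaminase screen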;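 also: plate controls were DMSO wells with A3G for no effect and wells lacking A3G enzyme for full effect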
Target sequence (Q9HC16 whole entry, looked up): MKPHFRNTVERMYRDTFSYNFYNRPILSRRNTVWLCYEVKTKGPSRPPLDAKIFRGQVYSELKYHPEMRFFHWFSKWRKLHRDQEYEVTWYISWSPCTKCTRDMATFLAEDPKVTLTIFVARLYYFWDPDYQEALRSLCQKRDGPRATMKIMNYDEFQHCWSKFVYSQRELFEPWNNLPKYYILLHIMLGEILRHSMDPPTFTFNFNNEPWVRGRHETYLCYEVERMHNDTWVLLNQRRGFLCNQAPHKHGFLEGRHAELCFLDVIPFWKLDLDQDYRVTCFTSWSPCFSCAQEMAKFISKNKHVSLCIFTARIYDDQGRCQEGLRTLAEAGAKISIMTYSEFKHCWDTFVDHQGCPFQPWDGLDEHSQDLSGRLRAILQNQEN
A3A deaminase: blocks human APOBEC3A ssDNA deamination | P31941 | recombinant A3A, FAM/TAMRA ssDNA deamination fluorescence | inhibition, % at 20 µM | 330,000 compounds, 0.41% hits | AID 493011;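 active = at least 40% inhibition at 20 µM here, with at most 30% in a related deaminase screen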;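 also: plate controls were A3A with DMSO for no effect and wells lacking A3A enzyme for full effect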
Target sequence (P31941 whole entry, looked up): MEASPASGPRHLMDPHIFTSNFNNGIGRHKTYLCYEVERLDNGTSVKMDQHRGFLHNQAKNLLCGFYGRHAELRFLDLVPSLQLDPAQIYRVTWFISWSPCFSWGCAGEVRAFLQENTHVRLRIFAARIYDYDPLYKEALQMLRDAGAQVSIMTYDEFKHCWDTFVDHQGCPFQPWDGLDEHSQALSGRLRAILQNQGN
ABHD5 PLIN5 conf: ABHD5-PLIN5 interaction inhibition, confirmed; biochemical ABHD5-PLIN5 interaction, luminescence; AID 651612; inhibition, % at 4 µM; 2,200 compounds, 67% hits; shares compounds with ABHD5 PLIN5 PPI; in the data active = inhibition above about 23%;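 also: 0% = DMSO vehicle wells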
HNF4 counter: counter-screen for ABHD5-PLIN5 inhibitors: HNF4 split-luciferase. 2,200 compounds, 77% hits. inhibition, % at 4 µM. AID 651674. HNF4 dimerization, luminescence, biochemical. shares compounds with ABHD5 PLIN5 PPI;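 active = mean inhibition across replicate wells exceeding the computed hit threshold, cut at about 13% in these data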;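 also: light from luciferase halves that rejoin when HNF4 fusion proteins dimerize; 0% = DMSO only wells and the 100% control is not given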
The depositor's hits bear a star; . = no result shown.

SMILES | FN deposit inh | ABHD5 PLIN5 PPI | APOBEC3G inh | A3A deaminase | ABHD5 PLIN5 conf | HNF4 counter
C[C@H]1CN([C@@H](C)CO)C(=O)c2cccc(NC(=O)Nc3ccc(C(F)(F)F)cc3)c2O[C@H]1CN(C)C | -6 | 28* | -8 | 0 | 13 | 3
C[C@@H]1CC(=O)NCC/C=C\C[C@H](c2cccc(Cl)c2)NC1=O | -11 | . | . | . | . | .
CN1/C(=C/c2cc[n+](C)c3ccccc23)C=Cc2ccccc21 | . | 4 | . | . | . | .
CC(C)NC(=O)N1[C@@H]2CN(C)C[C@H]1C2c1ccc(Br)cc1 (some centres not stated) | -3 | . | . | . | . | .
O=C(COC(=O)c1cc(S(=O)(=O)N2CCc3ccccc3C2)ccc1Cl)NCc1ccco1 | 15 | 28* | 4 | 9 | 45* | 59*
O=C(C[C@@H]1C=C[C@@H](NC(=O)c2ccncc2)[C@H](CO)O1)Nc1ccccc1 | -1 | . | . | . | . | .
Cn1cc(CN2CCC(C(=O)NC(c3ccc(F)cc3)c3ccc4ccccc4n3)CC2)c2ccccc21 (configuration not stated) | 2 | 24* | . | . | 12 | 11
C[C@H]1CN([C@@H](C)CO)C(=O)c2cccc(NC(=O)Nc3cccc4ccccc34)c2O[C@@H]1CN(C)S(=O)(=O)c1cn(C)cn1 | 3 | . | . | . | . | .
Cc1ccc2cc(C#N)c(NCc3ccco3)nc2c1 | . | 24* | 3 | 4 | 46* | 61*
C=CC(=O)N1C/C(=C/c2ccc(F)cc2)C(=O)/C(=C\c2ccc(F)cc2)C1 | 26 | 100* | . | . | 102* | 105*
Cc1nc(Sc2ccccc2)c(C#N)c(C)c1[N+](=O)[O-] | 8 | 1 | -7 | -2 | . | .
Cc1cccc(Nc2nnc(SC(C)C(=O)NC3CC3)s2)c1 (configuration not stated) | 15 | -3 | -1 | 2 | . | .
CCCCn1c(SCC(=O)NCc2ccco2)nnc1-c1ccoc1C | . | 24* | 5 | 10 | 55* | 28*
N#CC1=C(N)NC(=S)C(C(N)=O)C1c1ccccc1F (configuration not stated) | 2 | 38* | 38 | 3 | -11 | 84*
N=c1c(C(=O)NCc2ccco2)cc2c(=O)n3ccccc3nc2n1Cc1ccc(Cl)cc1 | . | 26* | 7 | 8 | 14 | 23*
COc1cc(C(=O)Nc2ccc3c(c2)C(=O)c2ccccc2C3=O)cc(OC)c1OC | . | -5 | . | . | . | .
Cc1ccc(-c2ccc(SCC(=O)Nc3cc(C)on3)nn2)cc1 | 12 | 55* | 0 | 4 | 3 | 1
C[C@H](CO)N1C[C@H](C)[C@H](CN(C)C(=O)c2ccccc2F)Oc2ncc(-c3ccc(F)cc3)cc2C1=O | -5 | . | . | . | . | .
CCN(CC)CCC(=O)N1C/C(=C/c2ccccc2)C(=O)/C(=C\c2ccccc2)C1 | 21 | 97* | . | . | 102* | 103*
CCS(=O)(=O)N1[C@H](CO)[C@H](c2ccccc2)[C@@H]1CN(C)Cc1ccccn1 | -3 | . | . | . | . | .
CC(Oc1ccccc1Cl)C(=O)Nc1ccc(S(=O)(=O)N2CCCC2)cc1 (configuration not stated) | -3 | -4 | -2 | -1 | . | .
CC1CCN(S(=O)(=O)c2ccc(NC(=O)Cc3cccs3)cc2)CC1 | -1 | 33* | 1 | 4 | 44* | 1
CC(C)(C)OC(=O)N1CC(O)CC1C(=O)OCC(=O)c1ccccc1 (configuration not stated) | 9 | 2 | 0 | 2 | . | .
CN1C(=O)c2cc(NC(=O)Nc3ccccc3Cl)ccc2OC[C@@H]2O[C@@H](CC(=O)NCCCN3CCOCC3)CC[C@@H]21 | 3 | . | . | . | . | .
C[C@H]1CN([C@@H](C)CO)C(=O)c2cccc(NC(=O)C3CCOCC3)c2O[C@@H]1CN(C)Cc1ccc2c(c1)OCO2 | -3 | . | . | . | . | .
SMILES | FN deposit inh | ABHD5 PLIN5 PPI | APOBEC3G inh | A3A deaminase | ABHD5 PLIN5 conf | HNF4 counter
Cc1ccsc1/C=N/NC(=O)CNC(=O)c1cccc([N+](=O)[O-])c1C | -3 | 25* | -4 | 2 | 2 | 0
CC(C)C(=O)NNc1ccccc1 | -1 | 0 | -6 | -3 | . | .
CCC(=O)Nc1cccc(C(=O)/C=C/c2ccc(F)cc2)c1 | 4 | 46* | -3 | 2 | 92* | 85*
C#CCN(C[C@@H]1[C@@H](OC(=O)NC2CC2)[C@@H](OC(=O)NC2CC2)CN(C(=O)OC(C)C)N1C(=O)OC(C)C)S(=O)(=O)c1ccc(C)cc1 | -5 | 3 | . | . | . | .
COc1ccc(C(=S)N2CCN(c3cccc(Cl)c3)CC2)c(OC)c1 | 16 | -10 | -2 | 2 | . | .
CC1=CC(C)(C)Nc2ccc(OC(=O)c3ccco3)cc21 | 11 | 67* | -7 | -4 | 91* | 91*
COc1ccc2[nH]cc(CC(=O)O)c2c1 | . | 11 | 2 | 4 | . | .
CC(=O)c1ccc(N2CCN(S(=O)(=O)c3ccc4c(c3)C(Cl)(Cl)C(=O)N4)CC2)cc1 | -6 | 31* | . | . | 56* | 51*
Cn1c(CCN2CCCC2)nc2cc(NS(=O)(=O)c3ccc(Cl)cc3)ccc21 | 1 | 27* | -5 | -2 | 18 | 16*
C[C@@H]1CN([C@@H](C)CO)S(=O)(=O)c2ccc(C3=CCCC3)cc2O[C@H]1CN(C)C(=O)c1cccnc1 | -4 | . | . | . | . | .
CC(C)C(=O)N(c1cc2sc(=O)oc2c2ccccc12)S(=O)(=O)c1cccs1 | . | 68* | 14 | -4 | 9 | 75*

Screening results (PubChem BioAssay)
